# Screens (PubChem)
# SUMO1 PPI mod: modulators of human SUMO1-mediated protein-protein interactions; SUMO1 binding to a labelled peptide, TR-FRET, 1 h; P63165; hit rate 0.33% among 360,000; inhibition, % at 20 µM; in the data active = inhibition above about 37%
# STEP block: STEP (human) phosphatase inhibition | P54829 | recombinant STEP, OMFP fluorogenic substrate, fluorescence | inhibition, % at 20 µM | hit rate 0.25% among 360,000 | AID 588621;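 active = inhibition at 20 µM, scaled per plate between control wells, above about 37%, limit read from the data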;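 also: 0% = DMSO with enzyme and substrate and 100% = substrate only without enzyme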
# Target sequence (P54829 whole entry, looked up): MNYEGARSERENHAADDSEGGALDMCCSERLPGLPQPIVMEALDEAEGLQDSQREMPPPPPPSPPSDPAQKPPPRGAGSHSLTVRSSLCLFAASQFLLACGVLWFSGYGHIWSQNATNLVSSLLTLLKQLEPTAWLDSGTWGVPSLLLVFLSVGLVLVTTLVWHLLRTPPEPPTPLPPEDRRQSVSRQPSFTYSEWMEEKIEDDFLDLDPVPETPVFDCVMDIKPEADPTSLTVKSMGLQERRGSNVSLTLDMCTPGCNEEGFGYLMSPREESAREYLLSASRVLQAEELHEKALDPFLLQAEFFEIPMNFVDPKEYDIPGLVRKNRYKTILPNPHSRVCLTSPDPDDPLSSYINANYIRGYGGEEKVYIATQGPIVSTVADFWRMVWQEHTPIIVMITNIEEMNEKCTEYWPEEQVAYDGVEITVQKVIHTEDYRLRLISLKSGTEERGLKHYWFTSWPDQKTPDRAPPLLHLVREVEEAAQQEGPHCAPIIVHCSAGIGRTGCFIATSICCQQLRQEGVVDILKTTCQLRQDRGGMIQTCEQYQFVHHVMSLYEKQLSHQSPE
#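 Material: STEP (striatal-enriched tyrosine phosphatase) enzyme, cell-free | Medium: 50 mM Bis-Tris pH 6.0 with 2.5 mM DTT and 0.005% Tween 20 | Read-out: Percent inhibition scaled to no-enzyme and uninhibited-enzyme controls, plate-pattern corrected | Signal: Fluorescence read at 480 nm ex / 540 nm em | Times: 20 min reaction, room temperature, in the dark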
# DNMT1 inh: DNMT1 (human) enzyme inhibition | DNMT1 molecular beacon, Hinp1I cleavage, fluorescence | AID 588458 | inhibition (reported as % activation of signal), % at 10 µM | hit rate 0.83% among 360,000; in the data active = inhibition above about 50%
# Scp-1 inhibitor: blocks human Scp-1 phosphatase activity | Recombinant Scp1, phosphopeptide, malachite green phosphate absorbance | inhibition, % at 20 µM | hit rate 0.88% among 340,000;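 active = inhibition above about 50% at 20 µM, limit read from the data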;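 also: plate controls were DMSO wells with enzyme for no effect and wells lacking enzyme for full effect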
#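 Incubation: 45 min enzyme reaction at room temperature / System: truncated SCP-1 phosphatase (76-261aa) / Reagent: Phospho 17-mer peptide substrate / Buffer or medium: Acidic Tris acetate buffer with magnesium and detergent / Signal: absorbance at 630 nm / Doses: one concentration, 20 µM, with 1.0% DMSO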
# LMPTP inh: LMPTP (human) inhibition; recombinant LMPTP-A, OMFP fluorogenic substrate, fluorescence intensity; inhibition, % at 20 µM; hit rate 0.22% among 360,000; AID 651560;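 active = compounds that cut the enzyme signal by at least half of the control window in the single-dose screen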;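 also: plate controls were DMSO wells with enzyme plus substrate for no effect and substrate without enzyme for full effect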
#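 test system = LMPTP-A | amount = 0.625 nM LMPTP-A final | reagent = fluorogenic phosphatase substrate OMFP at 400 µM final | incubation = 50 min at room temperature | benchmarks = no-enzyme low control, uninhibited high control | medium = Bis-Tris pH 6.0, DTT, detergent | signal = fluorescence intensity of OMFP turnover product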
# CSN inh: inhibitors of human CSN-mediated cullin deneddylation; Purified CSN, SCF-Nedd8-OG deneddylation, fluorescence polarization; hit rate 0.38% among 360,000; Q92905; inhibition, % at 12.5 µM;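 active = pattern-corrected inhibition above about 35%, with an unprinted fluorescence ratio check between 0.5 and 1.5, limit read from the data, passing the limit was not always enough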;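 also: 0% = enzyme with substrate and 100% = substrate without enzyme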
#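 Material: human Csn5 produced in HEK293T cells; Input: enzyme 0.24 nM; Reagent: SCFSkp2-Nedd8OG substrate at 10 nM final; Dosing: 12.5 µM compound; Incubation: 90 min reaction at room temperature; Detection: fluorescence polarization of the substrate; Evaluation: % inhibition of substrate cleavage by Csn5; Control set: substrate-only high control, full reaction low control.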
# Scp1 confirm: confirmation of human Scp-1 phosphatase inhibitors; recombinant SCP-1 catalytic domain, phosphate release, malachite green absorbance; AID 540281; shares compounds with Scp-1 inhibitor; inhibition, % at 20 µM; hit rate 61% among 2,500;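 also: plate controls were DMSO with enzyme for no effect and buffer wells lacking enzyme for full effect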
# MG interference: interferes with malachite green readout, flagging false Scp-1 hits; shares compounds with Scp-1 inhibitor; Colorimetric interference counterscreen, malachite green absorbance 630 nm; apparent inhibition (interference), % at 20 µM; 2,500 tested, under 10 active;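 also: compounds added after enzyme reaction finished so only phosphate colour detection is probed; plate controls were DMSO wells with completed Scp-1 reaction for no effect and substrate wells lacking enzyme for full effect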
# Scp-1 Tm shift: validation of human Scp-1 inhibitors by thermal shift binding. shares compounds with Scp-1 inhibitor. Recombinant SCP1, Sypro Orange thermal shift Tm. thermal shift relative to vanadate control, % at 40 µM. hit rate 25% among 1,500. AID 540329;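 active = substances whose mean melting-temperature shift, as a percentage of the reference inhibitor's shift, reaches about 5.3%, limit read from the data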;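 also: 0% = Tm of DMSO wells and 100% = Tm with sodium orthovanadate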
# Starred values were filed as active, the others as inactive; . = no result shown. An excerpt weighted towards active compounds, which were near 2% of everything screened.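 The calls were made as follows, unless noted: active = inhibition of at least 30% at 20 µM; inactive = the rest.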
SMILES,SUMO1 PPI mod,STEP block,DNMT1 inh,Scp-1 inhibitor,LMPTP inh,CSN inh,Scp1 confirm,MG interference,others
Cc1ccc(OCC(=O)NNC(=O)Cn2nnc(-c3ccccc3)n2)cc1,-3,32,1,53*,36,-5,41*,-4,Scp-1 Tm shift=-8
Cc1[nH]c2ccccc2c1N=Nc1cc(C(=O)O)cc(C(=O)O)c1,-14,4,4,52*,1,-3,-7,-19,
CC[N+](CC)(CC)CCOc1ccc(/C=C/c2ccccc2)cc1,-21,2,3,74*,0,-6,50*,3,Scp-1 Tm shift=-5
COCCn1nnnc1C(C(C)C)N1CCSCC1 (stereo not drawn),-2,-1,1,67*,-2,11,-5,-12,
COc1cccc(NC(=O)CN(C)C(=O)COc2ccccc2Cc2ccccc2)c1,7,2,-7,-7,2,-6,.,.,
Cc1nnc(N2C(=O)c3oc4ccccc4c(=O)c3C2c2ccco2)s1 (stereo not drawn),2,4,39,60*,0,8,42*,-1,Scp-1 Tm shift=0
Cc1c(/C(O)=C2/C(=O)C(=O)N(CCN3CCOCC3)C2c2ccco2)cnn1-c1ccccc1 (stereo not drawn),-6,1,0,-4,1,1,-13,-7,
COc1ccc(Br)cc1/C=N/NC(=O)c1ccc(COc2ccc3c(c2)CCC3)o1,3,1,11,-14,-1,1,.,.,
Cc1ccc(S(=O)(=O)NCC(=O)OCC(=O)NC2CCCCC2)cc1,-3,-1,0,0,-1,-2,.,.,
O=C(CCCCCCCCC(=O)N/N=C/c1ccco1)N/N=C/c1ccco1,1,2,9,51*,0,11,68*,-11,Scp-1 Tm shift=-7
Cc1ccc(C(=O)Nc2ccc3cn[nH]c3c2)cc1S(=O)(=O)N1CCOCC1,9,0,-10,-6,0,-2,.,.,
O=C(Cn1c(=O)cnc2ccccc21)Nc1ccccc1N1CCOCC1,-2,-1,0,-2,0,-5,.,.,
CCn1c(SCC(=O)N/N=C/C=C/c2ccco2)nnc1-c1ccccc1,9,0,11,24,-1,13,.,.,
Cc1nn(CC(=O)Nc2ccccc2)c(=O)c2ccccc12,-1,-12,3,70*,-1,4,-3,-5,
CC1=NN(C(N)=S)C(=O)C1N=Nc1ccc(C)c(Br)c1 (stereo not drawn),-24,5,-12,-14,0,2,.,.,
C[C@H](NC(=O)c1ccco1)C(=O)NNC(=O)c1ccc(F)cc1,-2,-3,1,99*,0,1,0,-10,
Nc1c2c(=O)oc(-c3ccccc3)cc2nn1-c1ccccc1,-12,-7,-3,-5,2,3,.,.,
COC(=O)Cn1c(=O)c2c(n(Cc3ccccc3)c1=O)N/C(=C/c1ccc(Br)cc1)C2=O,-1,14,-3,107*,2,13,57*,-15,Scp-1 Tm shift=12*
NCCCCCc1cn(CC(=O)NCCCCCCCCCCC(=O)N2CCNCC2)nn1,-17,-1,-1,4,-3,-3,.,.,
CC(/C=C/c1ccccc1F)=N\NC(=O)c1ccc(Cl)cc1,0,-2,1,52*,0,-10,-14,-14,
O=C(Nc1cccc(Cl)c1)c1cccc(N2C(=O)C3CC=CCC3C2=O)c1 (stereo not drawn),38,19,24,52*,1,2,28,-15,
CCOC(=O)c1sc(NC(=O)C2CC2)nc1C,5,1,0,-10,0,-5,.,.,
Cc1ccc(S(=O)(=O)N2C[C@@H]3[C@H]4CC[C@H](C4)[C@@H]3[C@@H](C)[C@H]2c2ccn(Cc3ccccc3)c2)cc1,0,3,11,-1,3,-6,.,.,
